Assay results from publication PMC3924769 (Cell metabolism, 2014).

Key:
[1] = target: T1, DAF-12 (Caenorhabditis elegans, UniProt G5EFF5); assay: Alphascreen assay for ligand-dependent recruitment of SRC1-4 peptide by DAF-12; assay type: biochemical, C. elegans; settings: read-out: EC50, recruitment of SRC1-4 peptide by DAF-12
T1 sequence (G5EFF5 1-753): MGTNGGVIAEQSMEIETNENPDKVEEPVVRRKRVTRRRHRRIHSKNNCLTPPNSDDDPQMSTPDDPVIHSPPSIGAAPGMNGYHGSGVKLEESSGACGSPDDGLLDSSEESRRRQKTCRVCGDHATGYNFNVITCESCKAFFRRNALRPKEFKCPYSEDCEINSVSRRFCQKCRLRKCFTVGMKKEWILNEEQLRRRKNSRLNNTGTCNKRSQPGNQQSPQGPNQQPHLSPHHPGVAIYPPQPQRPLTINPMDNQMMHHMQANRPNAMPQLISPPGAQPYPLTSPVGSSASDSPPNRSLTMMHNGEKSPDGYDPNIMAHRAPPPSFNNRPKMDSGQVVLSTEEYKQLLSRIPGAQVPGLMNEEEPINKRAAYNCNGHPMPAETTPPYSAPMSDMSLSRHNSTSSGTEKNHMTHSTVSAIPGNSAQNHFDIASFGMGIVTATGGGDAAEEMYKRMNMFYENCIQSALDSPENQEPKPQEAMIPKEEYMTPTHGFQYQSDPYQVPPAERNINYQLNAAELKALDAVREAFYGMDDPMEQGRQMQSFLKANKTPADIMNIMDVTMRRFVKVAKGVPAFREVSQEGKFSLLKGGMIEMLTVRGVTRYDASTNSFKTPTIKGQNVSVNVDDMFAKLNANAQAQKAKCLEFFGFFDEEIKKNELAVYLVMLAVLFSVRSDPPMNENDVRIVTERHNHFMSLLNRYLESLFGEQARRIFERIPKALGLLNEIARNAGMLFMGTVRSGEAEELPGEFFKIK
Outline: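 Test compound binding to DAF-12 was measured by AlphaScreen as ligand-dependent recruitment of the SRC1-4 peptide, which carries the SRC-1 NR-box motif. Signal was expressed as fold activation over an ethanol control and reported as mean ±SEM.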

[2] = target: T1, DAF-12; assay: Luciferase assay for DAF-12 transcriptional activation in HEK-293T cells; assay type: cell-based, C. elegans; settings: 1 nM – 3125 nM tested
Outline: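 HEK-293T cells were calcium-phosphate co-transfected with full-length DAF-12, a mir84p-luciferase reporter, GFP and β-galactosidase vectors. Ethanol solutions of test compound (1–3125 nM), or ethanol alone, were added 8 h post-transfection. Luciferase and β-galactosidase activities were read 16 h after addition. A reference dafachronic acid at 100 nM was the positive control. Triplicates, mean ±SD.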

[3] = tested on: daf-9(dh6) worms; assay: daf-9; assay type: in vivo, C. elegans; settings: 27 °C; for daf-9(dh6) dauer rescue activity (in vivo), in words: 0.1 nM – 500 nM tested
Outline: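 Test compound in ethanol (0.1–500 nM final, calculated over the agar volume) or ethanol alone was mixed with concentrated E. coli OP50 and plated on cholesterol-free NGM agar. About 100 daf-9(dh6) eggs from a 4–8 h egg lay were added per plate and scored for dauer arrest versus development after 60 h at 27 °C. A reference dafachronic acid at 100 nM was the positive control. Two replicates, mean ±SD.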

[4] = tested on: glp-1;daf-36 double mutant worms; assay: Lifespan of germline-deficient glp-1; assay type: in vivo, C. elegans; settings: 100 nM, glp-1;daf-36 worms

Structure (SMILES): C[C@H](CCC[C@H](C)C(=O)O)[C@H]1CC[C@H]2C3=CCC4C[C@H](O)CC[C@]4(C)[C@H]3CC[C@]12C (stereo partly drawn) [3α-OH-Δ^7-DA, (25S)-3α-hydroxy cholest-7-enoic acid]
- EC50 [1]: 200 nM
- DAF-12 activation in luciferase assay (in vitro), in words [2]: active
- daf-9(dh6) dauer rescue activity (in vivo), in words [3]: active

Structure (SMILES): CC(CCCC(C)C1CCC2C3=CCC4CC(O)CCC4(C)C3CCC21C)C(=O)O (stereo not drawn) [3β-OH-Δ^7-DA]
- DAF-12 activation in luciferase assay (in vitro), in words [2]: did not activate DAF-12 in mammalian cells at any tested concentration

Structure (SMILES): C[C@H](CCC[C@H](C)C(=O)O)[C@H]1CC[C@H]2[C@@H]3CCC4CC(=O)CC[C@]4(C)[C@H]3CC[C@]12C (stereo partly drawn) [Δ^0-DA, (25S)-3-keto-cholestanoic acid]
- DAF-12 activation in luciferase assay (in vitro), in words [2]: active
- daf-9(dh6) dauer rescue activity (in vivo), in words [3]: active

Structure (SMILES): CC(CCC[C@@H](C)[C@H]1CC[C@H]2C3=CCC4CC(=O)C=C[C@]4(C)[C@H]3CC[C@]12C)C(=O)O (some centres unmarked) [Δ^1,7-DA, 3-oxocholesta-1,7-dienoic acid]
- EC50 [1]: 15 nM
- Restoration of glp-1-dependent lifespan extension [4]: fully restore glp-1-dependent lifespan extension
- EC50 ([3]; read-out: EC50, daf-9(dh6) dauer rescue, plate based assay, synthetic compound): 2 nM

Structure (SMILES): C[C@H](CCC[C@H](C)C(=O)O)[C@H]1CC[C@H]2C3=CC[C@H]4CC(=O)CC[C@]4(C)[C@H]3CC[C@]12C [Δ^7-DA, Δ^7-dafachronic acid, reference compound]
- EC50 [1]: 8 nM
- Restoration of glp-1-dependent lifespan extension [4]: fully restore glp-1-dependent lifespan extension
